Measurements taken from ChEMBL document CHEMBL2321729, “Identification of acidic heterocycle-substituted 1H-pyrazolo[3,4-b]pyridines as soluble guanylate cyclase stimulators” (Bioorg Med Chem Lett, 2013).
Converted amounts (≈) assume the structure as drawn.

Tested on: Rattus norvegicus
Assay: Antihypertensive activity in po dosed spontaneously hypertensive rat assessed as reduction of blood pressure measured up to 24 hrs
Assay type: functional, organism-based
Details: not given
Outline: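 Oral gavage at 0 h in spontaneously hypertensive rats; controls given vehicle. Blood pressure expressed as a percentage of initial values (131–142 mmHg). Mean of 6–12 animals.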

In the case of `O=c1[nH]c(-c2nn(Cc3ccccc3F)c3ncccc23)no1`, the Activity is reported as “Dose-dependent effect”.

Tested on: not listed separately
Assay: Oral bioavailability in Wistar rat at 0.3 mg/kg
Assay type: ADME, organism-based
Details: in vivo
Outline: (§1)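 Wistar rats given 0.3 mg/kg as an intravenous bolus and by oral gavage, formulated in EtOH/PEG400/H₂O; mean values. AUC_norm was calculated from the concentration–time curve after the intravenous dose. Clearance was taken as total plasma (or total blood) clearance. Mean residence time, half-life and oral bioavailability were also derived.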

Compared with `Fc1ccccc1Cn1nc(-c2nnn[nH]2)c2cccnc21`, `O=c1[nH]c(-c2nn(Cc3ccccc3F)c3ncccc23)no1` is lower in bioavailability: 94% for the first, 75% for the second.

`Nc1nc(-c2nn(Cc3ccccc3F)c3ncccc23)nc(N)c1N1CCOCC1` gave a bioavailability of 25%.

Tested on: not listed separately
Assay: Mean residence time in Wistar rat at 0.3 mg/kg, iv and 0.3 mg/kg, po
Assay type: ADME, organism-based
Details: in vivo
Outline: as §1

In the case of `O=c1[nH]c(-c2nn(Cc3ccccc3F)c3ncccc23)no1`, the MRT is reported as 1.9 h.

Tested on: not listed separately
Assay: Total plasma clearance in Wistar rat at 0.3 mg/kg, iv and 0.3 mg/kg, po
Assay type: ADME, organism-based
Details: not given
Outline: as §1

Work on `Fc1ccccc1Cn1nc(-c2nnn[nH]2)c2cccnc21` yielded a clearance of 4.67 mL/min/kg.

Tested on: not listed separately
Assay: Half life in Wistar rat at 0.3 mg/kg, iv and 0.3 mg/kg, po
Assay type: ADME, organism-based
Details: in vivo
Outline: as §1

First: Fc1ccccc1Cn1nc(-c2nnn[nH]2)c2cccnc21
Second: O=c1[nH]c(-c2nn(Cc3ccccc3F)c3ncccc23)no1
The half-life of the first is 1.7-fold higher: 144 min for the first, 84 min for the second.

In the case of `Nc1nc(-c2nn(Cc3ccccc3F)c3ncccc23)nc(N)c1N1CCOCC1`, the half-life is reported as 72 min.

Tested on: not listed separately
Assay: Total blood clearance in Wistar rat at 0.3 mg/kg, iv and 0.3 mg/kg, po
Assay type: ADME, organism-based
Details: whole blood
Outline: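 Wistar rats received 0.3 mg/kg by intravenous bolus and by oral gavage, vehicle EtOH/PEG400/H₂O. Total blood clearance was reported as the mean value from these administrations.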

Going from `Nc1nc(-c2nn(Cc3ccccc3F)c3ncccc23)nc(N)c1N1CCOCC1` to `O=c1[nH]c(-c2nn(Cc3ccccc3F)c3ncccc23)no1`, the clearance falls from 75 mL/min/kg to 11.7 mL/min/kg (6.4-fold).

Tested on: Rattus norvegicus
Assay: Dose normalized AUC in Wistar rat at 0.3 mg/kg, iv
Assay type: ADME, organism-based
Design: dose 0.3 mg/kg, route intravenous
Details: in vivo
Outline: as §1

`Fc1ccccc1Cn1nc(-c2nnn[nH]2)c2cccnc21` and `O=c1[nH]c(-c2nn(Cc3ccccc3F)c3ncccc23)no1` are within 1.5-fold of each other in AUC/dose: 3.63 kg·h/L for the first, 2.79 kg·h/L for the second.

`Nc1nc(-c2nn(Cc3ccccc3F)c3ncccc23)nc(N)c1N1CCOCC1` gave an AUC/dose of 0.32 kg·h/L.

Tested on: Liver microsomes
Assay: Stability of the compound in rat liver microsomes
Assay type: ADME, Microsome
Details: not given
Outline: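 Bioavailability (Fmax) predicted from incubation with rat liver microsomes.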

In the case of `O=c1[nH]nc(-c2nn(Cc3ccccc3F)c3ncccc23)o1`, the Stability is reported as 59%.

Tested on: not listed separately
Assay: Pseudo-thermodynamic solubility of the compound at pH 6.5
Assay type: physicochemical
Details: buffer, read-out: Therm_solubility
Outline: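 Pseudo-thermodynamic solubility measured at pH 6.5.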

`O=c1[nH]c(-c2nn(Cc3ccccc3F)c3ncccc23)ns1` and `O=c1[nH]nc(-c2nn(Cc3ccccc3F)c3ncccc23)[nH]1` are within 1.5-fold of each other in solubility thermodynamic: 11 µg/mL (≈ 33.6 µM) for the first, 16 µg/mL (≈ 51.6 µM) for the second.

`Fc1ccccc1Cn1nc(-c2noc(=S)[nH]2)c2cccnc21` and `O=c1[nH]c(-c2nn(Cc3ccccc3F)c3ncccc23)no1` are within 1.5-fold of each other in solubility thermodynamic: 280 µg/mL (≈ 855 µM) for the first, 320 µg/mL (≈ 1030 µM) for the second.

Compared with `Fc1ccccc1Cn1nc(-c2nnn[nH]2)c2cccnc21`, `Cn1nc(-c2nn(Cc3ccccc3F)c3ncccc23)[nH]c1=O` is 38-fold lower in solubility thermodynamic: 150 µg/mL (≈ 508 µM) for the first, 4 µg/mL (≈ 12.3 µM) for the second.

In the case of `O=c1[nH]nc(-c2nn(Cc3ccccc3F)c3ncccc23)o1`, the solubility thermodynamic is reported as 10 µg/mL (≈ 32.1 µM).

Tested on: Hepatocyte
Assay: Stability of the compound in rat liver hepatocytes
Assay type: ADME, cell-based
Details: not given
Outline: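 Bioavailability (Fmax) predicted from incubation with rat liver hepatocytes.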

Going from `O=c1[nH]c(-c2nn(Cc3ccccc3F)c3ncccc23)ns1` to `O=c1[nH]nc(-c2nn(Cc3ccccc3F)c3ncccc23)[nH]1`, the Stability falls from 90% to 59%.

Compared with `Fc1ccccc1Cn1nc(-c2noc(=S)[nH]2)c2cccnc21`, `O=c1[nH]c(-c2nn(Cc3ccccc3F)c3ncccc23)no1` is higher in Stability: 69% for the first, 98% for the second.

First: Fc1ccccc1Cn1nc(-c2nnn[nH]2)c2cccnc21
Second: Cn1nc(-c2nn(Cc3ccccc3F)c3ncccc23)[nH]c1=O
The Stability of the first is higher: 100% for the first, 74% for the second.

Compared with `O=c1[nH]c(-c2nn(Cc3ccccc3F)c3ncccc23)nn1CC(F)(F)F`, `CCn1nc(-c2nn(Cc3ccccc3F)c3ncccc23)[nH]c1=O` is lower in Stability: 91% for the first, 69% for the second.

`Nc1nc(-c2nn(Cc3ccccc3F)c3ncccc23)nc(N)c1N1CCOCC1` showed a Stability of 76%.

Tested on: not listed separately
Assay: Stimulation of soluble guanylate cyclase activity in pre-contracted rabbit aortic rings assessed as inhibition of vasoconstriction
Details: Oryctolagus cuniculus
Outline: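 Relaxation of rabbit aortic rings that were pre-contracted before exposure. IC50 given as the mean of three experiments.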

First: O=c1[nH]c(-c2nn(Cc3ccccc3F)c3ncccc23)ns1
Second: O=c1[nH]nc(-c2nn(Cc3ccccc3F)c3ncccc23)[nH]1
The IC50 of the first is 6-fold lower: 520 nM for the first, 3100 nM for the second.

`Fc1ccccc1Cn1nc(-c2noc(=S)[nH]2)c2cccnc21` and `O=c1[nH]c(-c2nn(Cc3ccccc3F)c3ncccc23)no1` are within 1.5-fold of each other in IC50: 1100 nM for the first, 1260 nM for the second.

Compared with `Fc1ccccc1Cn1nc(-c2nnn[nH]2)c2cccnc21`, `Cn1nc(-c2nn(Cc3ccccc3F)c3ncccc23)[nH]c1=O` is 9.9-fold lower in IC50: 8600 nM for the first, 870 nM for the second. The second is the more potent here.

`O=c1[nH]nc(-c2nn(Cc3ccccc3F)c3ncccc23)o1` and `CCn1nc(-c2nn(Cc3ccccc3F)c3ncccc23)[nH]c1=O` are within 1.5-fold of each other in IC50: 610 nM for the first, 730 nM for the second.

Going from `O=c1[nH]c(-c2nn(Cc3ccccc3F)c3ncccc23)nn1CC(F)(F)F` to `Nc1nc(-c2nn(Cc3ccccc3F)c3ncccc23)nc(N)c1N1CCOCC1`, the IC50 falls from 610 nM to 100 nM (6.1-fold). The second is the more potent here.
